# According to PMC6457116 (ACS chemical biology, 2018):
# Tested on: IMR-90 human lung fibroblasts
# Experiment: Mammalian cell viability, Cell Titer Glo
# Assay type: cell-based
# Conditions: 1 μg mL^−1 doxorubicin
# Outline: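 IMR-90 fibroblasts from ATCC, grown in EMEM with 10% FBS and Pen-Strep at 37 °C, 5% CO2, split 1:3 at confluence. Seeded 20,000 cells/well and left overnight to adhere. Then treated 24 h or 48 h with 50 μM test compound (0.5% DMSO), 0.5% DMSO, 10% DMSO or doxorubicin hydrochloride (given as 1 μg mL−1 and 1.7 μM). CellTiter-Glo ATP luminescence, no-cell background. Percent death versus 0.5% DMSO.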
structure (smiles),measurement,setting,value
COc1cccc2c1C(=O)c1c(O)c3c(c(O)c1C2=O)C[C@@](O)(C(=O)CO)C[C@@H]3O[C@H]1C[C@H](N)[C@H](O)[C@H](C)O1 [doxorubicin],cells dead,24 h,50%
same,cell death (in words),48 h,near complete cell death
